# Data reported in ChEMBL document CHEMBL1177761, “Click chemistry to probe Hsp90: Synthesis and evaluation of a series of triazole-containing novobiocin analogues” (Bioorg Med Chem Lett, 2010).
# Where “and” joins values, the source holds several entries; their conditions need not be identical. Identical values can stand only once. Calls of active or inactive are those of the source. The calls are words filed in the database; no cut-off is given here.
# Experiments:
# [1] = system: SK-BR-3; assay: Antiproliferative activity against human ER deficient SKBR3 cells over expressing HER2; format: functional, cell-based
# Outline: (§1)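 Growth inhibition was measured in the listed cell lines. IC50 is the compound concentration that inhibits cellular growth by 50%. Values are mean ± standard error from at least two separate experiments, each run in triplicate.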
# [2] = system: MCF7; assay: Antiproliferative activity against human MCF7 cells expressing ER; format: functional, cell-based; outline: as §1
# [3] = biological target: T1, Heat shock protein HSP90 (Homo sapiens) (UniProt P07900+P08238); assay: Inhibition of Hsp90 in human MCF7 cells assessed as Her2 degradation by Western blot analysis; format: cell-based
# [4] = biological target: MCF-7 and SKBr-3 cells (Homo sapiens); assay: Antiproliferative activity against human MCF7 and SKBr3 cells
# [5] = biological target: T1, Heat shock protein HSP90 (Homo sapiens); assay: Inhibition of Hsp90 in human MCF7 cells assessed as c-Raf degradation by Western blot analysis; format: cell-based
Structure (SMILES),IC50 [1],IC50 [2],inhibition [3],IC50 [4],inhibition [5]
CC(=O)Oc1ccc2cc(-n3cc(/C=C/c4ccccc4)nn3)c(=O)oc2c1C,65.1 µM,28.5 µM,,,
CC(=O)Oc1ccc2cc(-n3cc(-c4ccc(N(C)C)cc4)nn3)c(=O)oc2c1C,> 100 µM,> 100 µM,inactive,,
CO[C@@H]1[C@@H](O)[C@@H](C)[C@H](Oc2ccc3cc(NC(=O)c4c[nH]c5ccccc45)c(=O)oc3c2C)OC1(C)C,,,,5.3 µM and 12.2 µM,
Cc1ccc(-c2cn(-c3cc4ccc(O)c(C)c4oc3=O)nn2)cc1,> 100 µM,23.2 µM,,,
Cc1c(O)ccc2cc(-n3cc(-c4cc5ccccc5[nH]4)nn3)c(=O)oc12,42.5 µM,38.3 µM,,,
COc1ccc(-c2cn(-c3cc4ccc(OC(C)=O)c(C)c4oc3=O)nn2)cc1,> 100 µM,> 100 µM,,,
CO[C@@H]1[C@@H](OC(N)=O)[C@@H](O)[C@H](Oc2ccc3c(O)c(NC(=O)c4ccc(O)c(CC=C(C)C)c4)c(=O)oc3c2C)OC1(C)C [NOVOBIOCIN],475 µM,481 µM,,,
COc1cccc(-c2cc(-c3cn(-c4cc5ccc(OC(C)=O)c(C)c5oc4=O)nn3)ccc2OC)c1,50.8 µM,42.4 µM,,,
Cc1c(O)ccc2cc(-n3cc(-c4ccc(F)cc4F)nn3)c(=O)oc12,34.2 µM,33.5 µM,,,
Cc1c(O)ccc2cc(-n3cc(-c4ccccc4)nn3)c(=O)oc12,39 µM,25.2 µM,,,
CC(=O)Oc1ccc2cc(-n3cc(-c4ccc(C)cc4)nn3)c(=O)oc2c1C,90.8 µM,> 100 µM,,,
CO[C@@H]1[C@@H](O)[C@@H](O)[C@H](Oc2ccc3cc(-n4cc(-c5ccccc5)nn4)c(=O)oc3c2C)OC1(C)C,> 100 µM,64.4 µM,,,
CO[C@@H]1[C@@H](O)[C@@H](O)[C@H](Oc2ccc3cc(-n4cc(-c5c[nH]c6ccccc56)nn4)c(=O)oc3c2C)OC1(C)C,8.17 µM,18.3 µM,,,
Cc1c(O)ccc2cc(-n3cc(-c4ccc(N(C)C)cc4)nn3)c(=O)oc12,> 100 µM,> 100 µM,,,
COc1ccc(-c2cn(-c3cc4ccc(O)c(C)c4oc3=O)nn2)cc1,> 100 µM,> 100 µM,,,
CC(=O)Oc1ccc2cc(-n3cc(-c4ccc(F)cc4F)nn3)c(=O)oc2c1C,> 100 µM,> 100 µM,,,
COc1cccc(-c2cc(-c3cn(-c4cc5ccc(O)c(C)c5oc4=O)nn3)ccc2OC)c1,44.9 µM,28 µM,,,
CC(=O)Oc1ccc2cc(-n3cc(-c4cc5ccccc5[nH]4)nn3)c(=O)oc2c1C,50.4 µM,76.1 µM,,,
CC(=O)Oc1ccc2cc(-n3cc(-c4ccccc4)nn3)c(=O)oc2c1C,76.4 µM,40.8 µM,,,
COc1cccc(-c2cc(-c3cn(-c4cc5ccc(O[C@@H]6OC(C)(C)[C@H](OC)[C@@H](O)[C@H]6O)c(C)c5oc4=O)nn3)ccc2OC)c1,21.2 µM,13.2 µM,,,
CC(=O)Oc1ccc2cc(-n3cc(-c4c[nH]c5ccccc45)nn3)c(=O)oc2c1C,6.52 µM,7.45 µM,Dose-dependent effect,,Dose-dependent effect
Cc1c(O)ccc2cc(-n3cc(/C=C/c4ccccc4)nn3)c(=O)oc12,33.9 µM,33.7 µM,,,
